≈ marks a conversion by molar mass, not a printed value.
Experiments:
[1] = tested on: Mycobacterium tuberculosis; assay: Antituberculosis activity against INH resistant Mycobacterium tuberculosis H37Rv; format: functional
How it was run: (§1)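 Agar dilution on 7H11 plates with drug-susceptible and drug-resistant M. tuberculosis H37Rv strains grown in Middlebrook 7H9 broth. Frozen stocks (-80 °C) diluted to about 10⁶ CFU/mL and spotted with a multipoint inoculator onto drug-containing plates. Drugs dissolved in DMSO and serially diluted 2-fold in DMSO. Read-out: MIC.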

[2] = tested on: Mycobacterium tuberculosis; assay: Antituberculosis activity against rifampicin resistant Mycobacterium tuberculosis H37Rv; format: functional; how it was run: as §1

SMILES | MIC [1] [µg/mL] | MIC [2] [µg/mL]
C[C@]1(COc2ccc(N3CCCCC3)cc2)Cn2cc([N+](=O)[O-])nc2O1 | 0.39 (≈ 1.09 µM) | 0.39 (≈ 1.09 µM)
C[C@]1(COc2ccc(N3CCC(Oc4ccc(F)cc4)CC3)cc2)Cn2cc([N+](=O)[O-])nc2O1 | 0.39 (≈ 0.832 µM) | 0.2 (≈ 0.427 µM)
C[C@]1(COc2ccc(N3CCOCC3)cc2)Cn2cc([N+](=O)[O-])nc2O1 | 0.78 (≈ 2.16 µM) | 0.39 (≈ 1.08 µM)
C[C@]1(COc2ccc(N3CCSCC3)cc2)Cn2cc([N+](=O)[O-])nc2O1 | 0.39 (≈ 1.04 µM) | 0.2 (≈ 0.531 µM)
C[C@]1(COc2ccc(N3CCC(Oc4ccc(OC(F)(F)F)cc4)CC3)cc2)Cn2cc([N+](=O)[O-])nc2O1 [DELAMANID] | 0.006 (≈ 0.0112 µM) | 0.006 (≈ 0.0112 µM)
C[C@]1(COc2ccc(N3CCC(Oc4ccc(Cl)cc4)CC3)cc2)Cn2cc([N+](=O)[O-])nc2O1 | 0.05 (≈ 0.103 µM) | 0.024 (≈ 0.0495 µM)
C[C@]1(COc2ccccc2)Cn2cc([N+](=O)[O-])nc2O1 | 0.05 (≈ 0.182 µM) | 0.05 (≈ 0.182 µM)
C[C@]1(COc2ccc(C(F)(F)F)cc2)Cn2cc([N+](=O)[O-])nc2O1 | 0.2 (≈ 0.583 µM) | 0.1 (≈ 0.291 µM)
C[C@]1(COc2ccc(N3CCC(Oc4ccc(C(F)(F)F)cc4)CC3)cc2)Cn2cc([N+](=O)[O-])nc2O1 | 0.012 (≈ 0.0231 µM) | 0.006 (≈ 0.0116 µM)
C[C@]1(COc2ccc(N3CC[S+]([O-])CC3)cc2)Cn2cc([N+](=O)[O-])nc2O1 | 6.25 (≈ 15.9 µM) | 6.25 (≈ 15.9 µM)
Cc1ccc(OC2CCN(c3ccc(OC[C@@]4(C)Cn5cc([N+](=O)[O-])nc5O4)cc3)CC2)cc1 | 0.39 (≈ 0.84 µM) | 0.39 (≈ 0.84 µM)
C[C@]1(COc2ccc(OC(F)(F)F)cc2)Cn2cc([N+](=O)[O-])nc2O1 | 0.39 (≈ 1.09 µM) | 0.2 (≈ 0.557 µM)
Cc1ccc(OC[C@@]2(C)Cn3cc([N+](=O)[O-])nc3O2)cc1 | 0.024 (≈ 0.083 µM) | 0.012 (≈ 0.0415 µM)
C[C@]1(COc2ccc(N3CCC(Oc4ccccc4)CC3)cc2)Cn2cc([N+](=O)[O-])nc2O1 | 0.39 (≈ 0.866 µM) | 0.2 (≈ 0.444 µM)
COc1ccc(OC[C@@]2(C)Cn3cc([N+](=O)[O-])nc3O2)cc1 | 0.1 (≈ 0.328 µM) | 0.05 (≈ 0.164 µM)
C[C@]1(COc2ccc(N3CCC(Oc4ccccc4OC(F)(F)F)CC3)cc2)Cn2cc([N+](=O)[O-])nc2O1 | 0.39 (≈ 0.73 µM) | 0.2 (≈ 0.374 µM)
COc1ccc(OC2CCN(c3ccc(OC[C@@]4(C)Cn5cc([N+](=O)[O-])nc5O4)cc3)CC2)cc1 | 0.39 (≈ 0.812 µM) | 0.2 (≈ 0.416 µM)
C[C@]1(COc2ccc(N3CCC(Oc4cccc(OC(F)(F)F)c4)CC3)cc2)Cn2cc([N+](=O)[O-])nc2O1 | 0.024 (≈ 0.0449 µM) | 0.024 (≈ 0.0449 µM)
C[C@]1(COc2ccc(Cl)cc2)Cn2cc([N+](=O)[O-])nc2O1 | 0.012 (≈ 0.0387 µM) | 0.006 (≈ 0.0194 µM)

From ChEMBL document CHEMBL1138853, “Synthesis and antituberculosis activity of a novel series of optically active 6-nitro-2,3-dihydroimidazo[2,1-b]oxazoles” (2006)
